# In ChEMBL document CHEMBL3102840, “Synthesis and anti-proliferative activity of aromatic substituted 5-((1-benzyl-1H-indol-3-yl)methylene)-1,3-dimethylpyrimidine-2,4,6(1H,3H,5H)-trione analogs against human tumor cell lines” (2014):
# How the values were obtained:
# Format in all cases: functional
# MDA-MB-468 [1] = experiment: Cytotoxicity against human MDA-MB-468 cells after 48 hrs by SRB assay; settings: MDA-MB-468, 48 h
# Method in brief: (§1)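 Five-dose run from the sixty-line panel, at 10−4, 10−5, 10−6, 10−7 and 10−8 M. SRB-stain OD is read just before compound addition, after 48 hrs of exposure, and in vehicle controls, giving percentage growth; negative growth indicates cytotoxicity. GI50 is the concentration giving 50% reduction in net protein increase versus control cells. LC50 is the concentration lethal to 50% of cells.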
# BT-549 = experiment: Cytotoxicity against human BT549 cells after 48 hrs by SRB assay; settings: BT-549, 48 h; for CC50: read-out: LC50 (the source's name); method in brief: as §1
# T47D = experiment: Cytotoxicity against human T47D cells after 48 hrs by SRB assay; method in brief: as §1
# MDA-MB-231 = experiment: Cytotoxicity against human MDA-MB-231 cells after 48 hrs by SRB assay; settings: MDA-MB-231, 48 h; for CC50: read-out: LC50 (the source's name); method in brief: as §1
# MCF7 = experiment: Cytotoxicity against human MCF7 cells after 48 hrs by SRB assay; settings: MCF7, 48 h; method in brief: as §1
# SN12C = experiment: Cytotoxicity against human SN12C cells after 48 hrs by SRB assay; settings: for CC50: read-out: LC50 (the source's name); method in brief: as §1
# TK-10 [2] = experiment: Cytotoxicity against human TK10 cells after 48 hrs by SRB assay; settings: TK-10, 48 h; for CC50: read-out: LC50 (the source's name); method in brief: as §1
# A498 [3] = experiment: Cytotoxicity against human A498 cells after 48 hrs by SRB assay; settings: A498, 48 h; method in brief: as §1
# RXF 393 = experiment: Cytotoxicity against human RXF393 cells after 48 hrs by SRB assay; settings: RXF 393, 48 h; method in brief: as §1
# SK-OV-3 = experiment: Cytotoxicity against human SKOV3 cells after 48 hrs by SRB assay; settings: SK-OV-3, 48 h; method in brief: as §1
# 786-0 = experiment: Cytotoxicity against human 786-0 cells after 48 hrs by SRB assay; settings: 786-0, 48 h; method in brief: as §1
# [4] = Cytotoxicity against human NCI-ADR-RES cells after 48 hrs by SRB assay; settings: for CC50: read-out: LC50 (the source's name); method in brief: as §1
# OVCAR-8 = experiment: Cytotoxicity against human OVCAR8 cells after 48 hrs by SRB assay; settings: OVCAR-8, 48 h; for CC50: read-out: LC50 (the source's name); method in brief: as §1
# [5] = Cytotoxicity against human OVCAR5 cells after 48 hrs by SRB assay; settings: OVCAR-5, 48 h; for CC50: read-out: LC50 (the source's name); method in brief: as §1
# IGROV-1 = experiment: Cytotoxicity against human IGROV1 cells after 48 hrs by SRB assay; settings: IGROV-1, 48 h; for CC50: read-out: LC50 (the source's name); method in brief: as §1
# UACC-62 = experiment: Cytotoxicity against human UACC62 cells after 48 hrs by SRB assay; settings: UACC-62, 48 h; method in brief: as §1
# [6] = Cytotoxicity against human UACC257 cells after 48 hrs by SRB assay; settings: UACC-257, 48 h; for CC50: read-out: LC50 (the source's name); method in brief: as §1
# SK-MEL-2 = experiment: Cytotoxicity against human SK-MEL-2 cells after 48 hrs by SRB assay; settings: SK-MEL-2, 48 h; method in brief: as §1
# SK-MEL-5 = experiment: Cytotoxicity against human SK-MEL-5 cells after 48 hrs by SRB assay; settings: SK-MEL-5, 48 h; method in brief: as §1
# MDA-MB-435 = experiment: Cytotoxicity against human MDA-MB-435 cells after 48 hrs by SRB assay; settings: MDA-MB-435, 48 h; method in brief: as §1
# LOX IMVI = experiment: Cytotoxicity against human LOXIMVI cells after 48 hrs by SRB assay; settings: for CC50: read-out: LC50 (the source's name); method in brief: as §1
# SNB-19 = experiment: Cytotoxicity against human SNB19 cells after 48 hrs by SRB assay; settings: SNB-19, 48 h; method in brief: as §1
# SF-295 = experiment: Cytotoxicity against human SF295 cells after 48 hrs by SRB assay; settings: SF-295, 48 h; method in brief: as §1
# SW-620 = experiment: Cytotoxicity against human SW620 cells after 48 hrs by SRB assay; settings: SW-620, 48 h; for CC50: read-out: LC50 (the source's name); method in brief: as §1
# HCT-116 = experiment: Cytotoxicity against human HCT116 cells after 48 hrs by SRB assay; settings: HCT-116, 48 h; method in brief: as §1
# COLO 205 = experiment: Cytotoxicity against human COLO205 cells after 48 hrs by SRB assay; settings: COLO 205, 48 h; for CC50: read-out: LC50 (the source's name); method in brief: as §1
# NCI-H460 = experiment: Cytotoxicity against human NCI-H460 cells after 48 hrs by SRB assay; settings: NCI-H460, 48 h; for CC50: read-out: LC50 (the source's name); method in brief: as §1
# NCI-H23 = experiment: Cytotoxicity against human NCI-H23 cells after 48 hrs by SRB assay; settings: NCI-H23, 48 h; method in brief: as §1
# NCI-H226 [7] = experiment: Cytotoxicity against human NCI-H226 cells after 48 hrs by SRB assay; settings: NCI-H226, 48 h; for CC50: read-out: LC50 (the source's name); method in brief: as §1
# HOP-62 = experiment: Cytotoxicity against human HOP62 cells after 48 hrs by SRB assay; settings: HOP-62, 48 h; for CC50: read-out: LC50 (the source's name); method in brief: as §1
# K562 = experiment: Cytotoxicity against human K562 cells after 48 hrs by SRB assay; settings: K562, 48 h; for CC50: read-out: LC50 (the source's name); method in brief: as §1
# SR = experiment: Cytotoxicity against human SR cells after 48 hrs by SRB assay; method in brief: as §1
# MDA-MB-468 [8] = experiment: Cytotoxicity against human MDA-MB-468 cells assessed as growth inhibition at 10 uM after 48 hrs by SRB assay; settings: MDA-MB-468, 48 h, read-out: GI
# Method in brief: (§2)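 Single-dose screen at 10µM across the sixty-cell-line panel. Percentage growth is derived from SRB-stain OD taken just before compound exposure, after 48 hrs exposure, and in vehicle-treated controls. Negative values indicate cytotoxicity.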
# TK-10 [9] = experiment: Cytotoxicity against human TK10 cells assessed as growth inhibition at 10 uM after 48 hrs by SRB assay; settings: TK-10, 48 h, read-out: GI; method in brief: as §2
# A498 [10] = experiment: Cytotoxicity against human A498 cells assessed as growth inhibition at 10 uM after 48 hrs by SRB assay; settings: A498, 48 h, read-out: GI; method in brief: as §2
# [11] = Cytotoxicity against human OVCAR5 cells assessed as growth inhibition at 10 uM after 48 hrs by SRB assay; settings: OVCAR-5, 48 h, read-out: GI; method in brief: as §2
# NCI-H226 [12] = experiment: Cytotoxicity against human NCI-H226 cells assessed as growth inhibition at 10 uM after 48 hrs by SRB assay; settings: NCI-H226, 48 h, read-out: GI; method in brief: as §2
compound,measurement,setting,value
COc1ccc(Cn2cc(C=C3C(=O)N(C)C(=O)N(C)C3=O)c3ccccc32)cc1,GI50,MDA-MB-468 [1],0.04 µM
same,LC50,MDA-MB-468 [1],0.76 µM
same,GI50,BT-549,4.94 µM
same,CC50,BT-549,> 100 µM
same,GI50,T47D,3.53 µM
same,LC50,T47D,> 100 µM
same,GI50,MDA-MB-231,5.86 µM
same,CC50,MDA-MB-231,> 100 µM
same,GI50,MCF7,5.26 µM
same,LC50,MCF7,> 100 µM
same,GI50,SN12C,12.5 µM
same,CC50,SN12C,> 100 µM
same,GI50,TK-10 [2],0.1 µM
same,CC50,TK-10 [2],72.5 µM
same,GI50,A498 [3],0.06 µM
same,LC50,A498 [3],5.27 µM
same,GI50,RXF 393,14.8 µM
same,"LC50 (lethal concentration, 50%)",RXF 393,> 100 µM
same,GI50,SK-OV-3,5.03 µM
same,LC50,SK-OV-3,> 100 µM
same,GI50,786-0,11.2 µM
same,LC50,786-0,> 100 µM
same,GI50,[4],3.59 µM
same,CC50,[4],> 100 µM
same,GI50,OVCAR-8,13.4 µM
same,CC50,OVCAR-8,88.6 µM
same,GI50,[5],0.02 µM
same,CC50,[5],> 100 µM
same,GI50,IGROV-1,1.93 µM
same,CC50,IGROV-1,> 100 µM
same,GI50,UACC-62,0.9 µM
same,LC50,UACC-62,68 µM
same,GI50,[6],1.54 µM
same,CC50,[6],38.2 µM
same,GI50,SK-MEL-2,2.78 µM
same,GI50,SK-MEL-5,5.08 µM
same,LC50,SK-MEL-5,64.4 µM
same,GI50,MDA-MB-435,3.29 µM
same,LC50,MDA-MB-435,> 100 µM
same,GI50,LOX IMVI,5.45 µM
same,CC50,LOX IMVI,> 100 µM
same,GI50,SNB-19,15.8 µM
same,LC50,SNB-19,> 100 µM
same,GI50,SF-295,1.54 µM
same,LC50,SF-295,> 100 µM
same,GI50,SW-620,6.89 µM
same,CC50,SW-620,> 100 µM
same,GI50,HCT-116,5.01 µM
same,LC50,HCT-116,> 100 µM
same,GI50,COLO 205,0.63 µM
same,CC50,COLO 205,45.3 µM
same,GI50,NCI-H460,0.81 µM
same,CC50,NCI-H460,82.8 µM
same,GI50,NCI-H23,4.67 µM
same,LC50,NCI-H23,> 100 µM
same,GI50,NCI-H226 [7],1.44 µM
same,CC50,NCI-H226 [7],53.9 µM
same,GI50,HOP-62,6.22 µM
same,CC50,HOP-62,> 100 µM
same,GI50,K562,2.18 µM
same,CC50,K562,> 100 µM
same,GI50,SR,5.43 µM
same,"LC50 (lethal concentration, 50%)",SR,> 100 µM
same,inhibition of growth at 10 µM,MDA-MB-468 [8],-65%
same,inhibition of growth at 10 µM,TK-10 [9],-12%
same,inhibition of growth at 10 µM,A498 [10],-92%
same,inhibition of growth at 10 µM,[11],-38%
same,inhibition of growth at 10 µM,NCI-H226 [12],-55%
Cc1ccc(Cn2cc(C=C3C(=O)N(C)C(=O)N(C)C3=O)c3ccccc32)cc1,GI50,MDA-MB-468 [1],0.03 µM
same,LC50,MDA-MB-468 [1],0.62 µM
same,GI50,BT-549,13.5 µM
same,CC50,BT-549,> 100 µM
same,GI50,T47D,5 µM
same,LC50,T47D,> 100 µM
same,GI50,MDA-MB-231,13.6 µM
same,CC50,MDA-MB-231,> 100 µM
same,GI50,MCF7,6.76 µM
same,LC50,MCF7,> 100 µM
same,GI50,SN12C,> 100 µM
same,CC50,SN12C,> 100 µM
same,GI50,TK-10 [2],0.28 µM
same,CC50,TK-10 [2],> 100 µM
same,GI50,A498 [3],0.12 µM
same,LC50,A498 [3],0.69 µM
same,GI50,RXF 393,15.2 µM
same,"LC50 (lethal concentration, 50%)",RXF 393,> 100 µM
same,GI50,SK-OV-3,23.7 µM
same,LC50,SK-OV-3,> 100 µM
same,GI50,786-0,22.1 µM
same,LC50,786-0,> 100 µM
same,GI50,[4],6.23 µM
same,CC50,[4],> 100 µM
same,GI50,OVCAR-8,> 100 µM
same,CC50,OVCAR-8,> 100 µM
same,GI50,[5],0.07 µM
same,CC50,[5],> 100 µM
same,GI50,IGROV-1,2.95 µM
same,CC50,IGROV-1,> 100 µM
same,GI50,UACC-62,2.42 µM
same,LC50,UACC-62,> 100 µM
same,GI50,[6],2.02 µM
same,CC50,[6],> 100 µM
same,GI50,SK-MEL-2,3.36 µM
same,GI50,SK-MEL-5,9.17 µM
same,LC50,SK-MEL-5,> 100 µM
same,LC50,MDA-MB-435,> 100 µM
same,GI50,LOX IMVI,27.8 µM
same,CC50,LOX IMVI,> 100 µM
same,GI50,SNB-19,26.8 µM
same,LC50,SNB-19,> 100 µM
same,GI50,SF-295,2.02 µM
same,LC50,SF-295,> 100 µM
same,CC50,SW-620,> 100 µM
same,GI50,HCT-116,5.45 µM
same,LC50,HCT-116,> 100 µM
same,GI50,COLO 205,1.89 µM
same,CC50,COLO 205,> 100 µM
same,GI50,NCI-H460,0.91 µM
same,CC50,NCI-H460,> 100 µM
same,GI50,NCI-H23,8.19 µM
same,LC50,NCI-H23,> 100 µM
same,GI50,NCI-H226 [7],1.95 µM
same,CC50,NCI-H226 [7],> 100 µM
same,GI50,HOP-62,7.44 µM
same,CC50,HOP-62,> 100 µM
same,GI50,K562,2.23 µM
same,CC50,K562,> 100 µM
same,GI50,SR,1.89 µM
same,"LC50 (lethal concentration, 50%)",SR,> 100 µM
same,inhibition of growth at 10 µM,MDA-MB-468 [8],-62%
same,inhibition of growth at 10 µM,TK-10 [9],-4%
same,inhibition of growth at 10 µM,A498 [10],-91%
same,inhibition of growth at 10 µM,[11],-23%
same,inhibition of growth at 10 µM,NCI-H226 [12],-63%
